# Assay outcomes: PubChem, several laboratories
# Compounds with a hit are over-represented: about 3.3% of the library has one in this group of screens.
# Hep lipid drop: hepatic lipid droplet formation modulation; AID 1656; 240,000 tested, 0.4% active; inhibition, % at 6.5 µM; AML12 mouse hepatocytes, oleate lipid droplets, BODIPY imaging;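 active = lipid droplet intensity inhibited by at least 50%, with more than 500 cells counted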
#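 material = mouse AML12 hepatocyte cell line, fixed after treatment | also added = 100 µM oleic acid challenge | doses = compound at 6.5 µM only | schedule = overnight exposure | technique = Image-based BODIPY and DAPI two-channel analysis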
# HTR2A ag: activates the mouse 5-HT2A serotonin receptor; P35363; CHO-K1 mHTR2A beta-arrestin complementation, luminescence; percent of 30 µM serotonin response; activation, % at 7.6 µM; 360,000 tested, 0.66% active;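 active = activation above a run cutoff, the mean activation of all tested compounds plus 3 SD, cut at about 14% in these data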;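 also: 0% = plate median of compound wells and 100% = 30 µM serotonin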
# M18AAP inhibitor: blocks P. falciparum M18 aspartyl aminopeptidase. 290,000 tested, 1.2% active. recombinant PfM18AAP, H-Glu-NHMec fluorogenic cleavage. AID 1822. inhibition, % at 7.35 µM;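 active = inhibition above the campaign mean inhibition over all tested compounds plus 3 SD, cut at about 28% in these data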;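 also: 0% = plate median of test compound wells and 100% = 2 mM ZnCl2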
# sPLA2-III inh: Inhibits HGIII-sPLA2 liposome hydrolysis, primary screen. Q9NZ20. QFRET BODIPY PC-A2 liposome hydrolysis, fluorescence. inhibition, % at 12.2 µM. 370,000 tested, 0.56% active;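 active = inhibition above mean plus 3 SD of compounds lying within the high and low control bounds, cut at about 19% in these data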;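 also: 0% = median of test compound wells and 100% = no enzyme DMSO wells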
# Target sequence (Q9NZ20 whole entry, looked up): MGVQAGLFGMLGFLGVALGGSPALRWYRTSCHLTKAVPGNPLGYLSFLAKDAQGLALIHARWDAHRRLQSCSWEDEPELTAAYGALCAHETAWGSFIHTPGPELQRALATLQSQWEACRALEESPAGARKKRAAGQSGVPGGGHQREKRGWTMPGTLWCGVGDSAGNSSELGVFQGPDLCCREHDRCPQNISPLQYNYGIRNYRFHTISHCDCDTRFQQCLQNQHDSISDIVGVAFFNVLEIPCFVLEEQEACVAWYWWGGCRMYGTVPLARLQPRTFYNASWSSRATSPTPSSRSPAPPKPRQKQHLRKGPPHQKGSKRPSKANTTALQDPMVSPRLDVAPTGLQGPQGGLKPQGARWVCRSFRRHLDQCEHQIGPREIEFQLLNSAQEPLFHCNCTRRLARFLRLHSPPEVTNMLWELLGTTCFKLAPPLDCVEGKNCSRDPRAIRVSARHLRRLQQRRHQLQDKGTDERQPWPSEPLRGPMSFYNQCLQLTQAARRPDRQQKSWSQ
# Arrestin-AP2 inh: inhibitors of human beta-arrestin and AP2 interaction; FITC-arrestin peptide / GST-AP2 beads, flow cytometry; AP2 beta2 appendage carries R879A mutation; inhibition, % at 10 µM; 340,000 tested, 0.31% active;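 active = inhibition above a set limit, near 3 SD of compounds lacking own fluorescence, cut at about 54% in these data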;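 also: plate controls were DMSO wells for no effect and 5 µM unlabelled arrestin peptide for full effect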
#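 Assay system: GST-AP2 R879A bound to glutathione beads, E. coli-expressed; Medium: PBS with 0.05% Tween 20 and 0.1% BSA; Also added: fluorescein-tagged arrestin peptide at 50 nM final; Timing: 12 min plus 1 h, RT; Measured by: flow cytometry, FL1 (488/535 nm); Evaluation: percent drop in bead-associated FITC signal.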
# NRP1-CendR mod: alters CendR peptide binding to human NRP-1; FAM-RPARPAR peptide binding to NRP-1, fluorescence polarization; inhibition, % at 25 µM; 360,000 tested, 0.85% active; AID 602438;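 active = inhibition or corrected inhibition above about 18%, plus a signal ratio from 0.5 to 1.5, limit read from the data, passing the limit was not always enough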
# hGIII sPLA2 conf: human GIII-sPLA2 inhibition, confirmation; shares compounds with sPLA2-III inh; recombinant hGIII-sPLA2, BODIPY PC-A2 QFRET fluorescence; inhibition, % at 12.2 µM; 2,000 tested, 34% active;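 active = mean inhibition across triplicates above the hit cutoff set in the earlier primary screen, cut at about 19% in these data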;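 also: 0% = enzyme with DMSO and 100% = DMSO wells lacking enzyme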
# BODIPY interf: 535nm fluorescence interference, HGIII-sPLA2 counter-screen | 2,000 tested, 8.5% active | inhibition, % at 12.2 µM | shares compounds with sPLA2-III inh | BODIPY FL product fluorescence interference, QFRET | AID 743282;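 active = average inhibition above the solvent-only control mean plus 3 SD, cut at about 6% in these data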;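 also: 0% = DMSO with substrate plus product and 100% = DMSO with substrate alone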
# 535nm interf DR: 535nm optical interference dose response, HGIII-sPLA2 counter-screen; IC50, µM; shares compounds with sPLA2-III inh; 240 tested, under 10 active; BODIPY FL product fluorescence interference, cell-free;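 active = IC50 at or below 10 µM; inactive = IC50 above 10 µM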
# Active calls of the source: *; x = no result shown; ! = not confirmed by another sample.
SMILES,Hep lipid drop,HTR2A ag,M18AAP inhibitor,sPLA2-III inh,Arrestin-AP2 inh,NRP1-CendR mod,hGIII sPLA2 conf,BODIPY interf,others
CCCCC(=O)NC(c1ccccc1OC)c1ccc2cccnc2c1O (configuration not stated),-34,-2,2,31*,3,-12,28*,-11,535nm interf DR=>122
O=C(/C=C/c1ccc(F)cc1)N1CC[C@@]2(O)CCCC[C@H]2C1,2,-1,-1,-2,-8,5,x,x,
Cc1nn2c(=S)[nH]nc2[nH]c1=O,6,-3,7,-2,0,18,x,x,
COc1ccccc1C(CNC(=O)c1ccc(C)c(S(=O)(=O)N2CCCCC2)c1)N1CCCC1 (configuration not stated),x,-5,x,2,-5,-26,x,x,
O=C(O)CCCNC(=O)C(c1ccccc1)c1ccccc1,-12,5,-10,21*!,-14,0,-2,-6,
Cc1ccc(C(=O)NCC(=O)NCC(=O)OCC(=O)c2ccc(F)cc2)cc1,1,-2,-16,27*,0,7,3,-11,
CCN1C(=NCCCOC(C)C)N[C@@H](c2ccccc2)[C@H](C(=O)OC)[C@H]1C,x,2,x,19*,-11,5,1,-12,
COc1ccccc1NC(=O)NCCN1CCNC1=O,0,4,-20,-3,5,-7,x,x,
Oc1ccc(-c2cn3c(n2)SCC3)cc1,2,-4,-2,-1,12,-1,x,x,
O=S(=O)(NCc1csc(-c2cccnc2)n1)c1ccc(Br)cc1,-1,8,7,4,4,-6,x,x,
COc1ccc(S(=O)(=O)Nc2ccc(S(=O)(=O)Nc3cc(C)nc(C)n3)cc2)cc1OC,-7,5,2,-1,6,-2,x,x,
S=c1[nH]nc(Cc2ccc(Cl)cc2)o1,13,0,14,22*,11,0,8,-6,
COC1=C[C@H](C(=O)NC2CCN(Cc3ccccc3)CC2)[C@H](C)[C@@H](c2ccccc2)CC1=O,x,x,x,-12,x,x,x,x,
COc1ccc(Br)cc1CSC(=N)N,-23,-6,5,33*,30,4,18,-5,
NC(c1csc(Nc2ncccn2)n1)C1CCCCC1 (configuration not stated),x,2,x,23*,x,16,3,-13,
COc1ccc(-n2nnnc2C(c2cccc(OC)c2OC)N2CCN(C/C=C/c3ccccc3)CC2)cc1 (configuration not stated),x,-7,x,-20,x,-2,x,x,
COC(=O)[C@]12C[C@H](CC(=O)NCCCCc3ccccc3)C(=O)N(Cc3cccc4ccccc34)C1=C[C@H](C1CCCC1)O[C@@H]2C,x,x,x,5,x,x,x,x,
NS(=O)(=O)c1ccc(F)c(C(=O)O)c1,-4,3,-12,26*,-5,-10,4,-6,
C[C@H](CO)N1C[C@H](C)[C@@H](CN(C)Cc2ccc(C(=O)O)cc2)OCc2cnnn2CCCC1=O,x,4,x,5,x,-1,x,x,
COc1cc(C2Nc3cc(C)c(C)cc3NC3=C2C(=O)CC(C)(C)C3)ccc1OC(C)=O (configuration not stated),0,-1,2,24*,-4,10,8,-9,
CC(=O)Nc1ccccc1NC(=O)c1cccc2ccccc12,-6,0,-7,22*,15,6,-1,-3,
Cc1[nH]c2ccccc2c1CC(=O)Nc1ccc(Nc2cccnc2)c(-c2ccc(OC(F)(F)F)cc2)c1,x,x,x,-7,x,x,x,x,
CN(C)c1ccc(CC(=O)N2CCCCC2c2cc(C(=O)Nc3ccccc3)no2)cc1 (configuration not stated),x,-4,x,2,x,-2,x,x,
CCOC(=O)C1CCCN(C(=O)c2cc3ncc(Br)cn3n2)C1 (configuration not stated),-5,-2,2,21*,3,-8,0,-9,
O=C(N/N=C/c1c[nH]c2ccccc12)c1cccc(O)c1,-12,-8,3,-11,-3,-19,x,x,
SMILES,Hep lipid drop,HTR2A ag,M18AAP inhibitor,sPLA2-III inh,Arrestin-AP2 inh,NRP1-CendR mod,hGIII sPLA2 conf,BODIPY interf,others
CCCCN(C)S(=O)(=O)c1c(C)[nH]c(=O)[nH]c1=O,8,3,-2,19*,5,-4,2,-4,
COc1ccc(-c2c(C)nc3c(-c4ccc(F)cc4)cnn3c2N)cc1,24,-3,3,19*,1,12,2,-7,
CCC(C(=O)NCCCN1CCOCC1)n1c2ccccc2c2nc(=O)cc(C)n21 (configuration not stated),-4,0,-2,6,1,4,x,x,
O=CN/N=C/c1c(O)ccc2ccccc12,16,4,10,-2,17,39,x,x,
CCC1NC(=O)c2cccnc2-n2c1nc1ccc(OC)cc1c2=O (configuration not stated),x,-3,x,-5,x,-1,x,x,
Cc1ccc(Cl)cc1NC(=S)N(C)N,16,-1,17,0,-11,4,x,x,
O=C(NNC(=S)NC(=O)c1cccs1)c1ccc(NC(=O)c2ccccc2)cc1,27,1,3,21*,-5,0,41*,-34,535nm interf DR=>122
CCNC(=O)Nc1ccc2c(c1)C(=O)N(C)[C@H]1CC[C@H](CC(=O)N[C@H](C)c3ccccc3)O[C@@H]1CO2,x,x,x,-26,x,x,x,x,
O=C1CCCCc2sc(Br)c([N+](=O)[O-])c2N1,0,0,1,5,6,7,x,x,
O=C(NNC(=S)Nc1cccc(Cl)c1)c1ccccc1OC(F)F,-4,5,-8,25*,13,-7,43*,2,535nm interf DR=>122
Nc1ccc(O)c2c(=O)cc(-c3ccccc3Cl)oc12,-4,-8,1,27*,16,24,42*,-2,
COc1ccc(-c2oc(NC(=O)CCl)c(C#N)c2-c2ccc(OC)cc2)cc1,-3,1,-4,-34,5,-40,x,x,
CC(C)c1ccc(NC(=O)Nc2nc(C(N)CCc3ccccc3)cs2)cc1 (configuration not stated),x,11,x,21*,x,-6,17,-10,
COc1ccc(CN2C[C@@H](CO)O[C@@H](n3cnc4c(N5CCOCC5)ncnc43)C2)cc1,x,-3,x,20*,x,3,-4,-19,
O=C(CSc1nc2ccccc2s1)NNC(=S)Nc1ccc(Br)cc1,x,0,-4,23*,-11,-12,3,0,
CC1(C(=O)NCc2ccccc2)CSCC(=O)N1Cc1cccc(C(F)(F)F)c1 (configuration not stated),x,-4,x,7,x,-1,x,x,
CCCc1nc2ccccc2c(C(=O)OCC(=O)NCc2ccc3c(c2)OCO3)c1CC,36,2,4,-17,16,-4,x,x,
O=c1c(-c2ccco2)nc2ccccc2n1C(c1ccccn1)c1nc2ccccc2[nH]1 (configuration not stated),x,8,x,23*,x,-10,5,-1,
Cc1cc(C(=O)NNC(=S)Nc2cccc(C(F)(F)F)c2)nn1C,0,-7,9,47*,1,2,42*,2,535nm interf DR=>122
CCOC(=O)c1cc(CC)sc1/N=C/C1=C(O)CC(C)(C)CC1=O,0,-3,-10,23*,0,1,11,-2,
